Test results: ChEMBL document CHEMBL4813913, “In vitro identification of imidazo[1,2-a]pyrazine-based antileishmanial agents and evaluation of L. major casein kinase 1 inhibition” (Eur J Med Chem, 2021); call rule not given here

Key:
[1] = target: Cyclin-dependent kinase 5/CDK5 activator 1 (Homo sapiens, UniProt Q00535); test: Inhibition of human recombinant CDK5/ p25 expressed in bacterial expression system using histone H1 as substrate in presence of ATP measured after 30 mins by ADP-Glo assay
Leishmania donovani = test: Antileishmanial activity against amastigote stage of Leishmania donovani (MHOM/ET/67/HU3) infected in mouse RAW264.7 cells assessed as reduction in parasitic proliferation measured by SYBR Green 1 dye based fluorescence assay; format: functional, organism-based; details: MHOM/ET/67/HU3, RAW264.7
How it was run: (§1)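 RAW 264.7 macrophages seeded at 100,000 cells/well in DMEM with 10% heat-inactivated FBS, 24 h at 37 °C, 5% CO₂. Infected with plateau-phase promastigotes (parasite:macrophage 16:1) for 24 h. Compounds serially diluted, final 391 nM–100 μM. Amastigote viability read by SYBR Green I after lysis and 3 freeze-thaw cycles. IC50 by nonlinear regression against excipient-treated controls. Miltefosine reference.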

Leishmania braziliensis = test: Antileishmanial activity against amastigote stage of Leishmania braziliensis (MHOM/BR/75/M2903b) infected in mouse RAW264.7 cells assessed as reduction in parasitic proliferation measured by SYBR Green 1 dye based fluorescence assay; format: functional, organism-based; how it was run: as §1
[2] = Toxicity against Galleria mellonella larva assessed as cuticular darkening at 50 mg/kg measured for 7 days; format: organism-based; details: in vivo, 168 h, time 7 day
How it was run: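 G. mellonella larvae (6th stage, 260–320 mg), groups of ten. Injected in the 4th left pro-leg with 10 μL at 10–50 mg/kg; controls got PBS/DMSO (DMSO <40%). Kept in the dark at 37 °C. Survival and cuticular darkening scored daily for 7 days; death taken as no movement on stimulus. Kaplan-Meier with log-rank test; two independent experiments.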

[3] = target: Dual specificity protein kinase CLK1 (Mus musculus, UniProt P22518); test: Inhibition of recombinant mouse CLK1 expressed in bacteria using GRSRSRSRSRSR as substrate in presence of ATP measured after 30 mins by ADP-Glo assay
[4] = Selectivity index, ratio of CC50 for mouse RAW264.7 cells to IC50 for amastigote stage of Leishmania amazonensis (MHOM/BR/73/M2269) infected in mouse RAW264.7 cells; format: toxicity, cell-based; details: read-out: Ratio CC50/IC50
How it was run: (§2)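 Selectivity index is CC50 on RAW 264.7 or MRC-5 cells divided by IC50 on intracellular amastigotes.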

CDK9/cyclin T1 [5] = target: T1, CDK9/cyclin T1 (Homo sapiens, UniProt P50750); test: Inhibition of human recombinant CDK9/CyclinT expressed in baculovirus infected Sf9 cells using YSPTSPSYSPTSPSYSPTSPSKKK as substrate in presence of ATP measured after 30 mins by ADP-Glo assay
[6] = target: Serine/threonine-protein kinase pim-1 (Homo sapiens, UniProt P11309); test: Inhibition of recombinant human PIM1 expressed in bacteria using histone H1 as substrate in presence of ATP measured after 30 mins by ADP-Glo assay; details: 0.5 h
[7] = Selectivity index, ratio of CC50 for human MRC5 cells to IC50 for amastigote stage of Leishmania infantum (MHOM/FR/2008/LEM5700) infected in mouse RAW264.7 cells; format: toxicity, cell-based; details: read-out: Ratio CC50/IC50; how it was run: as §2
Aurora kinase B [8] = target: T2, Aurora kinase B (Homo sapiens, UniProt Q96GD4); test: Inhibition of recombinant human AURKB expressed in baculovirus infected Sf9 cells using MBP as substrate in presence of ATP measured after 30 mins by ADP-Glo assay; details: sf9, 0.5 h
[9] = target: T3, Dual specificity tyrosine-phosphorylation-regulated kinase 1A (Rattus norvegicus, UniProt Q63470); test: Inhibition of recombinant rat DYRK1A (1 to 499 ) expressed in bacterial expression system using KKISGRLSPIMTEQ as substrate in presence of ATP measured after 30 mins by ADP-Glo assay; details: 0.5 h
[10] = Selectivity index, ratio of CC50 for human MRC5 cells to IC50 for amastigote stage of Leishmania donovani (MHOM/ET/67/HU3) infected in mouse RAW264.7 cells; format: toxicity, cell-based; details: read-out: Ratio CC50/IC50; how it was run: as §2
CDK2/Cyclin A2 = CDK2/Cyclin A2 (Homo sapiens, UniProt P24941); test: Inhibition of human CDK2/ cyclinA using histone H1 as substrate in presence of ATP measured after 30 mins by ADP-Glo assay; format: protein-complex assay
Leishmania infantum = test: Antileishmanial activity against amastigote stage of Leishmania infantum (MHOM/FR/2008/LEM5700) infected in mouse RAW264.7 cells assessed as reduction in parasitic proliferation measured by SYBR Green 1 dye based fluorescence assay; format: functional, organism-based; details: MHOM/FR/2008/LEM5700, RAW264.7; how it was run: as §1
Leishmania amazonensis = test: Antileishmanial activity against amastigote stage Leishmania amazonensis (MHOM/BR/73/M2269) infected in mouse RAW264.7 cells assessed as reduction in parasitic proliferation measured by SYBR Green 1 dye based fluorescence assay; format: functional, organism-based; details: MHOM/BR/73/M2269, RAW264.7; how it was run: as §1
[11] = Selectivity index, ratio of CC50 for human MRC5 cells to IC50 for amastigote stage of Leishmania braziliensis (MHOM/BR/75/M2903b) infected in mouse RAW264.7 cells; format: toxicity, cell-based; details: read-out: Ratio CC50/IC50; how it was run: as §2
[12] = target: T3, Dual specificity tyrosine-phosphorylation-regulated kinase 1A; test: Inhibition of recombinant rat DYRK1A (1 to 499 ) expressed in bacterial expression system using KKISGRLSPIMTEQ as substrate in presence of [gamma-33P]ATP measured by radiometric assay; details: for inhibition (INH): rat
[13] = target: Receptor-interacting serine/threonine-protein kinase 3 (Homo sapiens, UniProt Q9Y572); test: Inhibition of recombinant human RIPK3 expressed in baculovirus infected Sf9 cells using MBP as substrate in presence of [gamma-33P]ATP by radiometric assay
Aurora kinase B [14] = target: T2, Aurora kinase B; test: Inhibition of recombinant human AURKB expressed in baculovirus infected Sf9 cells using MBP as substrate in presence of [gamma-33P]ATP measured by radiometric assay
[15] = Inhibition of recombinant Leishmania major CK1.2 expressed in bacterial expression system using RRKHAAIGSpAYSITA as substrate in presence of [gamma-33P]ATP by radiometric assay
CDK9/cyclin T1 [16] = target: T1, CDK9/cyclin T1; test: Inhibition of human recombinant CDK9/CyclinT expressed in baculovirus infected Sf9 cells using YSPTSPSYSPTSPSYSPTSPSKKK as substrate in presence of [gamma-33P]ATP by radiometric assay

T1 sequence (O60563 whole entry): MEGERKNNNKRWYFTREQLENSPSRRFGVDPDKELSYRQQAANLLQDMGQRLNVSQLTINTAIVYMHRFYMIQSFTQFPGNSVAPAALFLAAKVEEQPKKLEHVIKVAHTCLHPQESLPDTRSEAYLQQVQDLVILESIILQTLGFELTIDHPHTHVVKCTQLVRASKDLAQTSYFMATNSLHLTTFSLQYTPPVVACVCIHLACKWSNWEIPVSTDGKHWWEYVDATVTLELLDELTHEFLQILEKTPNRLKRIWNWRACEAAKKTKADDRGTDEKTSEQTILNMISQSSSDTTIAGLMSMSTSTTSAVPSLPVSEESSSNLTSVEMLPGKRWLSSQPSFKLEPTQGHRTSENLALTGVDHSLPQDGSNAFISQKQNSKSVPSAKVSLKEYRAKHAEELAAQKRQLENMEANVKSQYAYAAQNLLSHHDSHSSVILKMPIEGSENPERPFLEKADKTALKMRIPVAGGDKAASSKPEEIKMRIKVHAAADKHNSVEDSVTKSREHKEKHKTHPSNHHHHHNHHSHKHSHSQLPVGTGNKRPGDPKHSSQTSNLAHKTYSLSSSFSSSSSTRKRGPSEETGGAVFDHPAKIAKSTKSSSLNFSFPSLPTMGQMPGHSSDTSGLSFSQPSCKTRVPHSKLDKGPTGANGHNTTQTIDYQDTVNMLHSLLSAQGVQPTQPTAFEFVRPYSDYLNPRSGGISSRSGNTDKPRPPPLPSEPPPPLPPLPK
T1 sequence (P50750 whole entry): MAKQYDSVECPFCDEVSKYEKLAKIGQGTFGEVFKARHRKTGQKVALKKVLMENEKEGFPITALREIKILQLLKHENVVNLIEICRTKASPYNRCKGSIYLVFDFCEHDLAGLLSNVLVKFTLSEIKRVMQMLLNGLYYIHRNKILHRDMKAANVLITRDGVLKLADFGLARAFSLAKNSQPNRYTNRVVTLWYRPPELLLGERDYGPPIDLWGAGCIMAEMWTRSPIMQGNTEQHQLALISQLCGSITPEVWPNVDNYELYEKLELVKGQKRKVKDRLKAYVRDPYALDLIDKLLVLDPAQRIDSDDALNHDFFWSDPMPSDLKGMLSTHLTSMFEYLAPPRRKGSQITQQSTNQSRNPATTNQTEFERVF
T2 sequence (Q96GD4 whole entry): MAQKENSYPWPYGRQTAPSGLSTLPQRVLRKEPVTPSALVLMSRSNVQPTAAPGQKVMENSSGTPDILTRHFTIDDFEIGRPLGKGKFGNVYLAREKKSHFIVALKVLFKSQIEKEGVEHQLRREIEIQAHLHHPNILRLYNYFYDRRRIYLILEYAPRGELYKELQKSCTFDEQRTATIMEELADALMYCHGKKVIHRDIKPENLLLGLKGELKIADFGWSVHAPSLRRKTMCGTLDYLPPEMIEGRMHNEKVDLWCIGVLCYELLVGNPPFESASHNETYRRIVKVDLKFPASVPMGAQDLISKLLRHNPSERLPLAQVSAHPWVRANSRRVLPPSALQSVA
Receptor-interacting serine/threonine-protein kinase 3, sequence (Q9Y572 whole entry): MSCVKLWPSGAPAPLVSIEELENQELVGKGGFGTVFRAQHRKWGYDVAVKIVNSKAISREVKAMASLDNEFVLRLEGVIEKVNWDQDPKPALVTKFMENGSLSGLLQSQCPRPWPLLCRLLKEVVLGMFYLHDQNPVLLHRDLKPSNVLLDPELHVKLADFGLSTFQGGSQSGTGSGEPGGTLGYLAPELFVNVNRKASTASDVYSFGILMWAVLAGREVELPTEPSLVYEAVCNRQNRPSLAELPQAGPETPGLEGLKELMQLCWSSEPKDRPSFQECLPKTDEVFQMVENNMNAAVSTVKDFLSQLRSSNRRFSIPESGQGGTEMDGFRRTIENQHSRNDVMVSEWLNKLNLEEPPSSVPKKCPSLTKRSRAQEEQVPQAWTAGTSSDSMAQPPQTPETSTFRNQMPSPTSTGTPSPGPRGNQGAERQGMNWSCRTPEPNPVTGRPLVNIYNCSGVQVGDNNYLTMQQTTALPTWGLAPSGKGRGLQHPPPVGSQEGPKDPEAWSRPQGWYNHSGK
Dual specificity protein kinase CLK1, sequence (P22518 whole entry): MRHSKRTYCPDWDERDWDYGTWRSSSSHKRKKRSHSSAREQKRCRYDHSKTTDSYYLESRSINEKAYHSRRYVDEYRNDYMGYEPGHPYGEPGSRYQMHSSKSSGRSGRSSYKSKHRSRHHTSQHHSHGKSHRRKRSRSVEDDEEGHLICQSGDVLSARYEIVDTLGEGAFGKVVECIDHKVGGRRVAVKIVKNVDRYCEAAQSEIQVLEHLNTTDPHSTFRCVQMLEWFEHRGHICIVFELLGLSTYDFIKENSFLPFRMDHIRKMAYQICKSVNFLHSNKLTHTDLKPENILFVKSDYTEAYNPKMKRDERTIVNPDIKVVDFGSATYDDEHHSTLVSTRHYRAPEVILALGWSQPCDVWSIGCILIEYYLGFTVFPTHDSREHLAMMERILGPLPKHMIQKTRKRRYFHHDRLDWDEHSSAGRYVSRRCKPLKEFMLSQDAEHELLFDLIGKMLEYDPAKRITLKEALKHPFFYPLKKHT
Cyclin-dependent kinase 5/CDK5 activator 1, sequence (Q00535 whole entry): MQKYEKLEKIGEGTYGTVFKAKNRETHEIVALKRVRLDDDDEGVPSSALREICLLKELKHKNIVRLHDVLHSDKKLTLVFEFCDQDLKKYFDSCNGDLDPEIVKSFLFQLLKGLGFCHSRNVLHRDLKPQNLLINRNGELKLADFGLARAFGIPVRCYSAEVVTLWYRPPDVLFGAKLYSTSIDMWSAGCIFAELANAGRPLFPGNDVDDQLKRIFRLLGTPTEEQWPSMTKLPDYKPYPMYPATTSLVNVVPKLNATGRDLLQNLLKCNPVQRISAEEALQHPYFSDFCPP
Cyclin-dependent kinase 5/CDK5 activator 1, sequence (Q15078 whole entry, further chain): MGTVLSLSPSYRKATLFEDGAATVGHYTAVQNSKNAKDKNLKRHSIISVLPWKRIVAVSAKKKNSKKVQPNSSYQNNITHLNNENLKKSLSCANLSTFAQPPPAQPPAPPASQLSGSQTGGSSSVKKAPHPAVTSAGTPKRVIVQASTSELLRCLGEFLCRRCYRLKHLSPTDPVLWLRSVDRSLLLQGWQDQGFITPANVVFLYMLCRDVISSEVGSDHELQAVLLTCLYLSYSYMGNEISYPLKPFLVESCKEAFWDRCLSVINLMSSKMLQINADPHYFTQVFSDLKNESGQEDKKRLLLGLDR
Serine/threonine-protein kinase pim-1, sequence (P11309 whole entry): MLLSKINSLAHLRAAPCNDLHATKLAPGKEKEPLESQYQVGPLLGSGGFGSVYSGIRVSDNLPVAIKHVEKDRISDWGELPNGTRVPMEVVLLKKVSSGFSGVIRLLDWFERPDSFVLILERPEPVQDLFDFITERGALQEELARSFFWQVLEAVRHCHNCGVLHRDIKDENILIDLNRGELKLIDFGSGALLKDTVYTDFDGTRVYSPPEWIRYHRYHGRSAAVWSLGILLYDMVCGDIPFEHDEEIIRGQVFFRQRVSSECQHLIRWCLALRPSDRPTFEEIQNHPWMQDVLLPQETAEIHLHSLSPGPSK

| SMILES | IC50 [1] [µM] | IC50 (Leishmania donovani) [µM] | IC50 (Leishmania braziliensis) [µM] | Activity [2] | IC50 [3] [µM] | selectivity ratio [4] | IC50 (CDK9/cyclin T1 [5]) [µM] | inhibition (INH) [6] | selectivity ratio [7] | inhibition (INH) (Aurora kinase B [8]) | inhibition (INH) [9] | selectivity ratio [10] | IC50 (Leishmania infantum) [µM] | IC50 (Leishmania amazonensis) [µM] | selectivity ratio [11] | inhibition (INH) [12] | inhibition (INH) [13] | inhibition (INH) (Aurora kinase B [14]) | IC50 [15] [µM] | IC50 (CDK9/cyclin T1 [16]) [µM] | further results |
| --- | --- | --- | --- | --- | --- | --- | --- | --- | --- | --- | --- | --- | --- | --- | --- | --- | --- | --- | --- | --- | --- |
| CN(C)c1nccn2c(-c3ccncc3)c(-c3ccc(F)cc3)nc12 | > 10 | 2.74 | 57.9 | Non-Toxic | > 10 | 1.5 | > 10 | Not Active | 7.8 | Not Active | Not Active | 36.5 | 12.8 | 28.4 | 1.7 |  |  |  |  |  | IC50 (CDK2/Cyclin A2): > 10 µM |
| CN(C)c1nccn2c(-c3cncnc3)c(-c3ccc(F)cc3)nc12 | > 10 | > 50 | 22.8 | Non-Toxic | > 10 |  | > 10 | Not Active |  | Not Active | Not Active |  | > 50 | > 50 | 4.4 |  |  |  |  |  | IC50 (CDK2/Cyclin A2): > 10 µM |
| CSc1nccc(-c2c(-c3ccc(F)cc3)nc3c(Cl)nccn23)n1 |  | > 100 | 74 | Non-Toxic |  |  |  |  |  |  |  |  | > 100 | > 100 | 1.1 | Not Active | Not Active | Not Active | > 10 | > 10 |  |
| CN(C)c1nccn2c(-c3ccnc(N)n3)c(-c3ccccc3)nc12 |  | > 100 | 56.5 | Non-Toxic |  | 1.9 |  |  |  |  |  |  | > 100 | 23.4 | 1 | Not Active | Not Active | Not Active | 0.035 | > 10 |  |
| CN(C)c1nccn2c(-c3cnn(C)c3)c(-c3ccc(F)cc3)nc12 | > 10 | 1.27 | > 25 | Non-Toxic | > 10 | 0.6 | > 10 | Not Active | 38.5 | Not Active | Not Active | 78.7 | 2.6 | > 25 | 4 |  |  |  |  |  | IC50 (CDK2/Cyclin A2): > 10 µM |
| CN(C)c1nccn2c(-c3ccc4[nH]ncc4c3)c(-c3ccc(F)cc3)nc12 | > 10 | > 12.5 | > 12.5 | Non-Toxic | > 10 | 0.6 | > 10 | Not Active | 2 | Not Active | Not Active | 2 | 12.9 | > 12.5 | 2 |  |  |  |  |  | IC50 (CDK2/Cyclin A2): > 10 µM |
| CN(C)c1nccn2c(-c3ccnc(N)n3)c(-c3ccc(F)cc3)nc12 |  | 9.97 | 24.3 | Non-Toxic |  | 6.9 |  |  | 15.2 |  |  | 10 | 6.55 | 6.12 | 4.1 | Not Active | Not Active | Not Active | 0.042 | > 10 |  |
| CSc1nccc(-c2c(-c3ccccc3)nc3c(N(C)C)nccn23)n1 |  | 17.6 | 45.6 | Non-Toxic |  | 5.6 |  |  | 6.5 |  |  | 4.6 | 12.5 | 5.99 | 1.8 | Not Active | Not Active | Not Active | 3.5 | > 10 |  |
| CSc1nccc(-c2c(-c3ccccc3)nc3c(Cl)nccn23)n1 |  | 9.82 | 17.7 | Non-Toxic |  | 15.8 |  |  | 17.3 |  |  | 3.4 | 1.93 | 3.2 | 1.9 | Not Active | Not Active | Not Active | 5 | > 10 |  |
| CSc1nccc(-c2c(-c3ccc(F)cc3)nc3c(N(C)C)nccn23)n1 |  | 10.4 | 63.5 | Non-Toxic |  | 2.9 |  |  | 10.8 |  |  | 6.4 | 6.2 | 12.5 | 1.1 | Not Active | Not Active | Not Active | 1 | > 10 |  |
| CSc1nccc(-c2c(-c3ccc(F)cc3)nc3c(N)nccn23)n1 |  | > 12.5 | > 12.5 | Non-Toxic |  | > 0.9 |  |  | 1.5 |  |  | 1.5 | > 12.5 | > 12.5 | 1.5 |  | Not Active | Not Active | 0.65 | > 10 | IC50 [12]: 2 µM |
